Experimental findings from PubChem BioAssay are described below.

Assay [1] in a line: inhibitors of TNFa-induced NFkB p65 translocation, primary screen, imaging, HUVEC, MLSMR starter and 10KST1 sets (AID 438;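 active means inhibition above 20% together with a positive visual image hit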;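 further: compound added about 3h40 before a 20 min TNFalpha stimulation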;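 on inhibition: signal is the nuclear over cytoplasmic p65 intensity ratio per well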). The conditions noted are these: HUVEC TNFa-induced p65 nuclear translocation; cell count: measured here: nuclei count (cytotoxicity indicator), at 2.08 µM; inhibition: at 2 µM, stronger effect = higher value, 0% TNFa-plus-vehicle, 100% no-TNFa wells.
The nature of assay [2]: inhibitors of mutant huntingtin aggregation, primary screen, imaging, exon1htt(103Q)mCFP cells, high-content imaging (AID 483;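 active means visual image review flags a hit and inhibition of aggregation exceeds 20%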;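 further: compound exposure lasted 3 days before fixation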;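 on nuclei count: percent of the per-plate median nuclei count of sample wells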). The conditions noted are these: exon1htt(103Q)mCFP cell line, aggregate imaging, at 2 µM; inhibition of aggregation: stronger effect = higher value; nuclei count: measured here: cell count, toxicity.
Assay [3] is described as follows: inhibitors of E-selectin induction by TNFa, primary screen, imaging, HUVEC, immunofluorescence, MLSMR starter and 10KST1 sets (AID 487;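 active means visually confirmed hit in the image check and inhibition above 20%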;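 on inhibition: signal is fraction of cell area covered by stained E-selectin grains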;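 on nuclei count: 100% = median nuclei count of all wells on the same plate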). The conditions noted are these: HUVEC TNFalpha-induced E-selectin immunofluorescence imaging, at 2 µM; inhibition: stronger effect = higher value; nuclei count: measured here: cell number, toxicity.
Assay [4] has as its target Voltage-gated potassium channel subunit beta-2 (Rattus norvegicus) (UniProt P62483). The assay is described as follows: KvBeta enzyme negative modulators, primary screen, biochemical, NADPH fluorescence (AID 622).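 Further: slope of raw intensity against log time taken from 70 to 1610 s.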 The conditions noted are these: recombinant KvBeta, 4-cyanobenzaldehyde reduction, at 10 µM, stronger effect = higher value.
The target is the same in assay [5]. The assay is described as follows: KvBeta positive modulators, primary screen, biochemical, NADPH fluorescence (AID 623;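 active means NADPH fluorescence slope more negative than the mean of all samples by about 3 SD, 99.7% confidence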;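 further: fluorescence intensity change per second fitted from 20 to 320 s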). The conditions noted are these: Recombinant KvBeta, NADPH fluorescence decrease slope, 10 min; at 10 µM; stronger effect = lower value.
Assay [6] addresses Alpha-2C adrenergic receptor (Homo sapiens) (UniProt P18825). The assay is described as follows: modulators of alpha2C/GIRK thallium flux, primary screen, cell-based, HEK293 alpha2C/GIRK1/2 (AID 624;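 active means fluorescence slope after compound addition differing from the mean of all screened samples at 99.7% confidence, in either direction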;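 further: slope of fluorescence ratio to pre-addition baseline per second over 15 to 24 s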). The conditions noted are these: thallium flux BTC fluorescence, at 10 µM, actives lie on both sides.
Assay [7] can be described thus: inhibitors of larval lipid processing in zebrafish, primary screen, whole organism, PED6 fluorescence, gall bladder and intestine (AID 686;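 active means a full or partial loss of lipid-probe fluorescence in the fish gall bladder, intestine or both, judged by eye; inactive means no fluorescence loss, or compound toxic to the fish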;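 further: larvae 5 to 7 days old with five fish per well; signal comes from phospholipase A2 cleavage of quenched PED6 carried via bile; overnight exposure to compound and PED6 before scoring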). The conditions noted are these: Zebrafish larvae PED6 lipid processing, fluorescence scoring; screened at 20 µM (by protocol). In a few lines: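 Test system – live zebrafish larvae aged 5-7 days, whole organism · Buffer or medium – E3 fish medium · Reagent – quenched phospholipase substrate PED6, 100 nM final, ingested by larvae · Doses – 20 µM single dose · Incubation – overnight compound and PED6 incubation · Technique – visual fluorescence microscopy scoring of gall bladder, gut · Read-out basis – visual per-well fluorescence inhibition score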

Assay [8] can be described thus: inhibitors of Sendai virus-induced IRF3 signaling, primary screen, TLR/RLR signaling modifier project, cell-based, Sendai virus stimulus, luciferase, 10K MLSCN set (AID 602276;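 active means inhibition at or above 50% at 10 µM; inactive means inhibition below 50%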;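 further: firefly luciferase from ISG56 promoter only with Renilla not read in this screen; 0% = Sendai virus plus DMSO and 100% = medium plus DMSO without virus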). The conditions noted are these: HEK293 RL24 IRF3 luciferase reporter, at 10 µM, stronger effect = higher value.
The nature of assay [9]: inhibitors of poly I:C-induced TLR3 signaling, primary screen, cell-based, poly I:C stimulus, luciferase, 10K MLSCN set (AID 602277;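 active means inhibition of the reporter signal at or above 50%; inactive means inhibition below 50%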). The conditions noted are these: HEK293-TLR3 RL24 IRF3 luciferase reporter, at 10 µM, stronger effect = higher value. A general note: A reporter such as luciferase makes a cellular process visible.

Calls of active or inactive are those of the source.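 How the source made its calls, unless noted: active means fluorescence slope higher than the sample average by over 3 SD (cut at about -0.22 in these data, passing the limit was not always enough); inactive means the rest.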

Voltage-gated potassium channel subunit beta-2 (Rattus norvegicus), sequence (P62483 whole entry, looked up): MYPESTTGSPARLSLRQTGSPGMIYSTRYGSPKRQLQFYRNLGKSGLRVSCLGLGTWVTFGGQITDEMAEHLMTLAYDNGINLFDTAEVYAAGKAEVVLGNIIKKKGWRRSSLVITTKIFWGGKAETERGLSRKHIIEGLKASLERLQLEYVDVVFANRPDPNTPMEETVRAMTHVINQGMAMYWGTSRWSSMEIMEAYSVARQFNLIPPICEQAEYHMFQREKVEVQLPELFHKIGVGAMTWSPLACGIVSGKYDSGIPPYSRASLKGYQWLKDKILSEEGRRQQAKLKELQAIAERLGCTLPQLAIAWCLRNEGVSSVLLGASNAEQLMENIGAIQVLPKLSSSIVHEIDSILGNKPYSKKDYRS
Alpha-2C adrenergic receptor (Homo sapiens), sequence (P18825 whole entry, looked up): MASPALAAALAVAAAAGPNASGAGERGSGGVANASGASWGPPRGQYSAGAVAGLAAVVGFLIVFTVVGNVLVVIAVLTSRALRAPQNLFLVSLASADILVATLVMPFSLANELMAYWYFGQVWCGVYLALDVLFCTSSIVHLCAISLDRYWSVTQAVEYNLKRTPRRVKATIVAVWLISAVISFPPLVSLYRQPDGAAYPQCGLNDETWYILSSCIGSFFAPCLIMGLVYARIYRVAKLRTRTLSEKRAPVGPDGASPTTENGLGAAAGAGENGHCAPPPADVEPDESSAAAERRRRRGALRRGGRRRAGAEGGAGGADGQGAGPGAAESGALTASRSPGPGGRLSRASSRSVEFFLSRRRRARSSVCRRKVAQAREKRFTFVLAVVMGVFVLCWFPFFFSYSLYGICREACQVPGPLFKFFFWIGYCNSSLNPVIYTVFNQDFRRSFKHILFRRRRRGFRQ

Broadly, the inhibition is the drop in the measured response relative to a control, in per cent. `O=C(NCC1CCCO1)c1cc(-c2ccncc2)nc2ccc(S(=O)(=O)N3CCOCC3)cc12` (stereo not drawn): in assay [1], the cell count is 878. The inhibition was 2.1% (inactive) in assay [1], -91% (inactive) in [3], 10.6% (inactive) in [8] and 10.8% (inactive) in assay [9]. In addition, in assay [2], the inhibition of aggregation was -9.7% (inactive). Moreover, the nuclei count in [2] came out at 106%; in [3] it was 129%. Also, in [4], the fluorescence slope was -0.387 (inactive). Also, the NADPH fluorescence slope in assay [5] is -9.2e-05 (inactive). Also, the slope in [6] is 0.00498 (inactive). In addition, in [7], the molecule was classed as inactive.
Turning to `O=C(c1cccnc1)N1CCN(C(=O)c2ccccc2F)CC1`, the cell count in [1] stood at 343. Moreover, the inhibition is 1% (inactive) in assay [1], -6% (inactive) in assay [3], -1.4% (inactive) in assay [8] and 99.3% (active) in assay [9]. The inhibition of aggregation in assay [2] was -7.4% (inactive). Besides, the values for the nuclei count in assay [2] and in assay [3] were 97.7% and 114%, respectively. Further, the fluorescence slope in assay [4] was -0.353 (inactive). Besides, the NADPH fluorescence slope in [5] is -3.8e-05 (inactive). Further, the slope in [6] is 0.00512 (inactive). In addition, the molecule was classed as inactive in assay [7].
Consider `O=C(CCCn1c(=O)[nH]c2ccsc2c1=O)N1CCN(c2ccccn2)CC1`, for which, in assay [1], the cell count is 665. Besides, the inhibition in assay [1] is -5.2% (inactive); in assay [3] it was -13.1% (inactive); in assay [8], 8.33% (inactive); in assay [9], 13.1% (inactive). In assay [2], the inhibition of aggregation was -1% (inactive). In addition, the values for the nuclei count in assay [2] and in assay [3] were 97.2% and 106%, respectively. In addition, the fluorescence slope in assay [4] is -0.386 (inactive). Also, in assay [5], the NADPH fluorescence slope was -4.1e-05 (inactive). Also, the slope in assay [6] was 0.00451 (inactive). For the same molecule, in assay [7], the outcome was inactive.
Consider `CCC1CCCCN1CCCNC(=O)c1ccc(CS(=O)(=O)Cc2ccccc2F)o1` (stereo not drawn), for which the cell count in [1] worked out at 618. The inhibition in [1] is -20.5% (inactive); in [3], -64.6% (inactive); in assay [8], 6.88% (inactive); in [9] it was 20.5% (inactive). The inhibition of aggregation in [2] is 7.5% (inactive). Further, the nuclei count was 94.4% in assay [2] and 91% in assay [3]. For the same molecule, the fluorescence slope in assay [4] was -0.416 (inactive). The NADPH fluorescence slope in assay [5] is -5.4e-05 (inactive). Moreover, the slope in assay [6] is 0.00482 (inactive). Besides, the molecule was classed as inactive in [7].
Turning to `CC1CCCCC1NC(=O)COc1ccc(-n2cnnn2)cc1` (stereo not drawn), the cell count in [1] worked out at 508. In addition, the inhibition in assay [1] was 6.8% (inactive); in [3], -175% (inactive); in assay [8], 6.84% (inactive); in assay [9], 25.1% (inactive). In addition, in [2], the inhibition of aggregation is 5.2% (inactive). Also, the nuclei count was found to be 81.6% in [2] and 108% in assay [3]. Also, in [4], the fluorescence slope was -0.449 (inactive). In addition, the NADPH fluorescence slope in assay [5] is -7.6e-05 (inactive). The slope in assay [6] is 0.00588 (inactive). The result in assay [7] was inactive.
As to `CCOc1nc(-c2ccccc2O)nc2ccccc12`, in assay [1], the cell count turned out to be 716. In addition, the inhibition was -3.1% (inactive) in assay [1], -148% (inactive) in assay [3], 6.19% (inactive) in assay [8] and 9.49% (inactive) in [9]. Besides, the inhibition of aggregation in assay [2] was -11.6% (inactive). For the same molecule, the nuclei count in assay [2] was 104%; in assay [3], 116%. Moreover, in [4], the fluorescence slope is -0.437 (inactive). Also, in assay [5], the NADPH fluorescence slope is -2.5e-05 (inactive). Further, in assay [6], the slope is 0.00628 (inactive). Moreover, the call in assay [7] was inactive.
Turning to `COC(=O)CN(Cc1ccco1)S(=O)(=O)c1ccccc1`, the cell count in assay [1] stood at 554. In addition, the inhibition in assay [1] was -13.3% (inactive); in assay [3] it was -9.7% (inactive); in assay [8] it was 7.73% (inactive); in [9] it was 6.21% (inactive). Also, the inhibition of aggregation in [2] is -8.4% (inactive). The nuclei count was determined as 111% in assay [2] and 112% in [3]. The fluorescence slope in assay [4] was -0.351 (inactive). Further, the NADPH fluorescence slope in assay [5] is -5.1e-05 (inactive). In addition, the slope in assay [6] was 0.00494 (inactive). Also, the molecule was classed as inactive in assay [7].
Consider `O=C(O)c1ccc(NC(=O)c2cccs2)cc1`, for which the cell count in [1] was found to be 464. The inhibition in [1] was 1.2% (inactive); in assay [3], -75.3% (inactive); in [8] it was 9.12% (inactive); in assay [9], 13.8% (inactive). Besides, in [2], the inhibition of aggregation was 6.1% (inactive). The results for the nuclei count in assay [2] and in assay [3] were 89.3% and 117%, respectively. Moreover, the fluorescence slope in [4] was -0.362 (inactive). For the same molecule, the NADPH fluorescence slope in [5] was -2.7e-05 (inactive). In [6], the slope is 0.00441 (inactive). Further, in assay [7], the outcome was inactive.
Take `COc1cc2cc(C(c3nnnn3C3CCCC3)N3CCCCCC3)c(=O)[nH]c2cc1OC` (stereo not drawn): the cell count in assay [1] came to 477. In addition, the inhibition in assay [1] was -13.3% (inactive); in assay [3], 40.8% (inactive); in assay [8], 17% (inactive); in [9] it was 20.8% (inactive). Moreover, the inhibition of aggregation in [2] was 22.5% (inactive). Moreover, the values for the nuclei count in [2] and in assay [3] were 75% and 73.4%, respectively. For the same molecule, the fluorescence slope in [4] is -0.351 (inactive). In addition, the NADPH fluorescence slope in [5] was -7.3e-05 (inactive). The slope in assay [6] is 0.00516 (inactive). In addition, the outcome in [7] was inactive.
For the molecule `C=CCn1c(SCC(=O)Nc2ccc3c(c2)OCO3)nc2ccccc2c1=O`, in assay [1], the cell count was 388. In addition, the inhibition was -0.4% (inactive) in assay [1], 37.8% (inactive) in assay [3], 15.8% (inactive) in assay [8] and 14.8% (inactive) in assay [9]. Moreover, the inhibition of aggregation in assay [2] was 1.9% (inactive). Also, the nuclei count was 96.8% in [2] and 90.6% in assay [3]. Moreover, in assay [4], the fluorescence slope is -0.429 (inactive). Besides, the NADPH fluorescence slope in [5] was -3.8e-05 (inactive). Besides, the slope in assay [6] was 0.00549 (inactive). Moreover, the outcome in assay [7] was inactive.
As for `CCOC(=O)c1nnc2ccnn2c1N`, the cell count in assay [1] stood at 529. For the same molecule, the inhibition was 6.8% (inactive) in [1], -120% (inactive) in assay [3], 8.28% (inactive) in assay [8] and 16.2% (inactive) in assay [9]. In addition, in [2], the inhibition of aggregation was -6.1% (inactive). Moreover, the values for the nuclei count in assay [2] and in assay [3] were 108% and 111%, respectively. The fluorescence slope in assay [4] is -0.448 (inactive). For the same molecule, the NADPH fluorescence slope in assay [5] is -0.000165 (inactive). Moreover, the slope in assay [6] is 0.00514 (inactive). For the same molecule, the molecule was classed as inactive in [7].
As for `COC(=O)c1ccc(CSc2nc3ccccc3s2)o1`, the cell count in assay [1] was determined as 483. Further, the inhibition is -6.3% (inactive) in [1], -0.4% (inactive) in [3], -35.6% (inactive) in assay [8] and -50.2% (inactive) in assay [9]. Moreover, the inhibition of aggregation in assay [2] was -4% (inactive). The nuclei count in assay [2] was determined as 126%; in [3] it was 104%. Besides, the fluorescence slope in assay [4] is -0.47 (inactive). Also, the NADPH fluorescence slope in assay [5] was -1.1e-05 (inactive). Also, the slope in [6] was 0.00436 (inactive). Further, the call in assay [7] was inactive.
`Cn1c(=O)[nH]c(=O)c2c1nc(N1CCOCC1)n2CC(O)COc1ccc2ccccc2c1` (stereo not drawn): the cell count in assay [1] was found to be 438. Further, the inhibition in [1] is -4.5% (inactive); in [3], -54.4% (inactive); in assay [8], 15.8% (inactive); in assay [9], 19.3% (inactive). For the same molecule, the inhibition of aggregation in assay [2] is 10.8% (inactive). For the same molecule, the values for the nuclei count in assay [2] and in assay [3] were 107% and 120%, respectively. Moreover, the fluorescence slope in [4] was -0.44 (inactive). Also, the NADPH fluorescence slope in assay [5] is -3.2e-05 (inactive). Moreover, the slope in [6] was 0.00556 (inactive). Also, the call in assay [7] was inactive.
Take `Cc1sc2ncnc(Oc3ccc(-n4ccnc4)cc3)c2c1C`: the cell count in assay [1] came to 377. In addition, the inhibition in [1] is -13.2% (inactive); in assay [3], -56.2% (inactive); in assay [8], -6.33% (inactive); in [9] it was -14.4% (inactive). In addition, in assay [2], the inhibition of aggregation was -1% (inactive). In addition, the nuclei count was 109% in [2] and 140% in [3]. In addition, the fluorescence slope in assay [4] was -0.382 (inactive). Moreover, in assay [5], the NADPH fluorescence slope was 7e-06 (inactive). In addition, the slope in assay [6] was 0.00491 (inactive). In addition, the molecule was classed as inactive in [7].
